Results on eleven compounds are retold here after ChEMBL document CHEMBL4732028, “Structural modifications that increase gut restriction of bile acid derivatives” (RSC Med Chem, 2021).

The test system of series [1] is Clostridioides difficile. The series can be described thus: Inhibition of TCA-induced Clostridioides difficile RPRE2 spore germination at 50 uM measured once every minute for 20 mins by microplate reader analysis. The class given is functional. Summed up: (§1)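 Germination of C. difficile spores was induced with 2000 μM taurocholate (TCA), and test compound was added to inhibit it.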

Series [2] in a line: Drug recovery in C57BL/6 mouse feces at 5 mg/kg, po measured after 24 hrs by LC-MS/MS analysis. The class given is ADME, organism-based. The following applies: read-out: Drug recovery.
Series [3] is described as follows: AUC in C57BL/6 mouse at 5 mg/kg, po measured up to 120 mins by LC-MS/MS analysis. The following applies: in vivo. Details: route oral, dose 5 mg/kg, time <=120. The class given is ADME, organism-based.
Series [4] deals with Clostridioides difficile. The series can be described thus: Inhibition of TCA-induced Clostridioides difficile RPRE2 spore germination at 200 uM measured once every minute for 20 mins by microplate reader analysis. The class given is functional. Summed up: as §1
For series [5], the target named is T1, G-protein coupled bile acid receptor 1 (Homo sapiens, UniProt Q8TDU6).
T1 sequence (Q8TDU6 whole entry): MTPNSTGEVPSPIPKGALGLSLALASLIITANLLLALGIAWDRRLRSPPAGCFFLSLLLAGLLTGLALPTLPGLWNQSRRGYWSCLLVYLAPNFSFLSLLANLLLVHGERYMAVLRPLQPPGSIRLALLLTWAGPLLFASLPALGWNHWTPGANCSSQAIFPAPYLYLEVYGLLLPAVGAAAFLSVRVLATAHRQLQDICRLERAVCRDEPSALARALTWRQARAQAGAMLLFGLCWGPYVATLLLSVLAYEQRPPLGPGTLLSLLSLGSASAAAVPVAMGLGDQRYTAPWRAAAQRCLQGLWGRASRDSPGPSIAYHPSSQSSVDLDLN
The series can be described thus: Agonist activity at recombinant human TGR5 expressed in CHO cells assessed as increase in cAMP accumulation after 30 mins by TR-FRET assay. It is filed as functional, cell-based.

A short description of series [6]: Apparent permeability of the compound across basolateral to apical side in human Caco-2 cells. The class given is ADME, cell-based. (Caco-2 cells form a polarised layer with tight junctions and transporters.)
Series [7] has as its target T2, Bile acid receptor (Homo sapiens) (UniProt Q96RI1).
T2 sequence (whole entry): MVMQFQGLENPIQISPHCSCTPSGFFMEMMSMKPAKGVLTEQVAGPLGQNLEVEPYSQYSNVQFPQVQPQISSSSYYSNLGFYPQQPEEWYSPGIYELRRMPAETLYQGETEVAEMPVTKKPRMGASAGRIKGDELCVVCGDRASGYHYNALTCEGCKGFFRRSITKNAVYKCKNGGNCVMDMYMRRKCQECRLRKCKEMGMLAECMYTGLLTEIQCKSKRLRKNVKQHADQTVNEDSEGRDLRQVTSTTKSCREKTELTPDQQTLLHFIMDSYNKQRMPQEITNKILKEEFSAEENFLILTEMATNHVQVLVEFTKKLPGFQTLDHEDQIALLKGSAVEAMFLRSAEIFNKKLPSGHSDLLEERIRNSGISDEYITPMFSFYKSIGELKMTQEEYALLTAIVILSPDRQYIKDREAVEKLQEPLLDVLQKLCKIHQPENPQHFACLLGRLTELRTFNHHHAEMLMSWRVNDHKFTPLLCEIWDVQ
The series can be described thus: Agonist activity at FXR (unknown origin).

The target of series [8] is T3, Vitamin D3 receptor (Homo sapiens) (UniProt P11473).
T3 sequence (whole entry): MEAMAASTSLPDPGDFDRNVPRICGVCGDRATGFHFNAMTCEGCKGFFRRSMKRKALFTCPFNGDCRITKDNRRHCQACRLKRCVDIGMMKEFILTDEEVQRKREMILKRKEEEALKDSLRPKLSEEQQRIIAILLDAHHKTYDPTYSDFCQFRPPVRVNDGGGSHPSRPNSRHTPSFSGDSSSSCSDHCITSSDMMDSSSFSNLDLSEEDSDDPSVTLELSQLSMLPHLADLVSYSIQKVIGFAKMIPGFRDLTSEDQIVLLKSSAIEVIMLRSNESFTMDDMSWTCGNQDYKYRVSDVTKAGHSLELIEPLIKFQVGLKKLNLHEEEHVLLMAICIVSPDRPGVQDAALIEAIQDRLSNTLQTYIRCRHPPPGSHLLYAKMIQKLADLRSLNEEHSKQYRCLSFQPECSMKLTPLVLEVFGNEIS
Description: Agonist activity at VDR (unknown origin).

Series [9] in a line: Apparent permeability of the compound across apical to basolateral side in human Caco-2 cells. The class given is ADME, cell-based.
A further series concerns HEK293. Description: Cytotoxicity against human HEK293 cells at 10 uM. It is filed as cell-based. The following applies: hek293, 10 µM.

The source made the active and inactive calls. The calls are words filed in the database; no cut-off is given here.

In general, AUC refers to concentration integrated over time. Read a low AUC as less exposure. As to `CO[C@@H]1CC[C@@]2(C)[C@@H](C1)C[C@H](OS(=O)(=O)[O-])[C@@H]1[C@@H]2CC[C@]2(C)[C@@H]([C@H](C)CCC(=O)N3CCCC3)CC[C@@H]12.[Na+]`, the inhibition result in the series on Clostridioides difficile [1] is “Active”. For the same compound, in [2], the dose excreted at 24 h amounted to 29.1%. Moreover, the AUC at 2 h in [3] was found to be 14300 ng·h/mL.

In general, EC50 refers to the concentration at which the effect is half-maximal. Regarding `CO[C@@H]1C[C@@H]2C[C@H](O)CC[C@]2(C)[C@H]2CC[C@]3(C)[C@@H]([C@H](C)CCC(=O)N(C)C[C@H](O)[C@@H](O)[C@H](O)[C@H](O)CO)CC[C@H]3[C@H]12`, the dose excreted at 24 h in series [2] worked out at 39.7%. Moreover, the inhibition result in the series with Clostridioides difficile [4] was “inactive”. Besides, in series [3], the AUC at 2 h amounted to 1250 ng·h/mL. Further, the EC50 in series [5] came to 62.3 nM.

For `CO[C@@H]1C[C@@H]2C[C@H](O)CC[C@]2(C)[C@H]2CC[C@]3(C)[C@@H]([C@H](C)CCC(=O)N(CCCNC(=O)[C@H](O)[C@@H](O)[C@H](O)[C@H](O)CO)CCCNC(=O)[C@H](O)[C@@H](O)[C@H](O)[C@H](O)CO)CC[C@H]3[C@H]12`, the EC50 in series [5] was found to be 567 nM.

`CO[C@@H]1CC[C@@]2(C)[C@@H](C1)C[C@H](O)[C@@H]1[C@@H]2CC[C@]2(C)[C@@H]([C@H](C)CCC(=O)N3CCCC3)CC[C@@H]12`: the dose excreted at 24 h in series [2] came to 3%. Also, in [3], the AUC at 2 h came out at 29600 ng·h/mL.

A word on the Papp B→A: it is the apparent permeability from the basolateral to the apical side of a cell layer. The term Papp A→B denotes the apparent permeability from the apical to the basolateral side of a cell layer. With `CO[C@@H]1C[C@@H]2C[C@H](O)CC[C@]2(C)[C@H]2CC[C@]3(C)[C@@H]([C@H](C)CCc4nnc(C)o4)CC[C@H]3[C@H]12`, the dose excreted at 24 h in series [2] was determined as 7.1%. Moreover, the Papp B→A in series [6] turned out to be 0.12 ×10⁻⁶ cm/s. The result in series [7] and in [8] was inactive. Moreover, the Papp A→B in series [9] came to 0.27 ×10⁻⁶ cm/s. Also, the Activity entry in the series on HEK293 was “Non-Toxic”. The AUC at 2 h in series [3] was found to be 25700 ng·h/mL.

For the compound `CO[C@@H]1CC[C@@]2(C)[C@@H](C1)C[C@@H](O)[C@@H]1[C@@H]2CC[C@]2(C)[C@@H]([C@H](C)CCc3nn[nH]n3)CC[C@@H]12`, the inhibition entry in the series with Clostridioides difficile [1] was “Active”.

In the case of `Cc1nnc(CC[C@@H](C)[C@H]2CC[C@H]3[C@@H]4[C@H](O)C[C@@H]5C[C@H](O)CC[C@]5(C)[C@H]4CC[C@]23C)o1`, the dose excreted at 24 h in series [2] turned out to be 0.5%. For the same compound, the Papp B→A in [6] was 1.5 ×10⁻⁶ cm/s. Further, in series [9], the Papp A→B was 2.6 ×10⁻⁶ cm/s. Further, in [3], the AUC at 2 h is 45800 ng·h/mL.

For the compound `CO[C@@H]1C[C@@H]2C[C@H](O)CC[C@]2(C)[C@H]2CC[C@]3(C)[C@@H]([C@H](C)CCC(=O)NC[C@H](O)[C@@H](O)[C@H](O)[C@H](O)CO)CC[C@H]3[C@H]12`, in series [2], the dose excreted at 24 h turned out to be 11.7%. In addition, the inhibition entry in the series on Clostridioides difficile [4] was “inactive”. The compound also came in with an exposure (AUC) at 2 h in series [3] of 1520 ng·h/mL. Besides, the EC50 in series [5] came out at 33.3 nM.

Regarding `CO[C@@H]1CC[C@@]2(C)[C@@H](C1)C[C@@H](O)[C@@H]1[C@@H]2CC[C@]2(C)[C@@H]([C@H](C)CCc3nnn[n-]3)CC[C@@H]12.[Na+]`, the dose excreted at 24 h in series [2] came out at 7.7%. Moreover, in series [3], the AUC at 2 h turned out to be 37700 ng·h/mL.

As for `CO[C@@H]1CC[C@@]2(C)[C@@H](C1)C[C@@H](OS(=O)(=O)[O-])[C@@H]1[C@@H]2CC[C@]2(C)[C@@H]([C@H](C)CCc3nnn[n-]3)CC[C@@H]12.[Na+].[Na+]`, the inhibition result with Clostridioides difficile [1] was “Active”. The dose excreted at 24 h in series [2] was determined as 89.1%. Also, the area under the curve (AUC) at 2 h in series [3] came to 4840 ng·h/mL.

With `CO[C@@H]1C[C@@H]2C[C@H](O)CC[C@]2(C)[C@H]2CC[C@]3(C)[C@@H]([C@H](C)CCC(=O)O)CC[C@H]3[C@H]12`, in series [5], the EC50 was 76.8 nM.
